Data on 54 compounds can be found in ChEMBL document CHEMBL1154598, “7-Hydroxy-benzopyran-4-one derivatives: a novel pharmacophore of peroxisome proliferator-activated receptor alpha and -gamma (PPARalpha and gamma) dual agonists” (J Med Chem, 2009).

Activity calls are given as the source filed them. No cut-off for these calls is given here. Some results are limits rather than exact numbers.

For data set [1], the target named is T1, Peroxisome proliferator-activated receptor gamma (Homo sapiens) (UniProt P37231).
T1 sequence (whole entry): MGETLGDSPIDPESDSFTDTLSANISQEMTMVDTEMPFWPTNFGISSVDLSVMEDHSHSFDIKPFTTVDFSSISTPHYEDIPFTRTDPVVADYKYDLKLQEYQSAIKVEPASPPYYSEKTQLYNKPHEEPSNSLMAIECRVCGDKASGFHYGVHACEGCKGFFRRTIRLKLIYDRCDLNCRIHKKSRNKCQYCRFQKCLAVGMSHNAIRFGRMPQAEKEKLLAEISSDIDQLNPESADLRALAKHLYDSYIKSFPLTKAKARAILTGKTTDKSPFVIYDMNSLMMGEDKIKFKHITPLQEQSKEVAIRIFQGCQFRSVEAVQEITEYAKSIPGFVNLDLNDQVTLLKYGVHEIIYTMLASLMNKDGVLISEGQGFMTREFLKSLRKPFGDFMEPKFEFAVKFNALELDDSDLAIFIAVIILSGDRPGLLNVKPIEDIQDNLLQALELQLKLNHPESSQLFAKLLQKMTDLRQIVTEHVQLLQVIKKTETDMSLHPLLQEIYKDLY
Kind of data set: Agonist activity at human PPARgamma expressed in HEK293 cells co-transfected with PPRE assessed as beta-galactosidase signal at 25 uM after 48 hrs by reporter gene assay relative to control. The format is functional, cell-based. A digest of the protocol:
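HEK293 cells were transfected with FuGENE 6 using a PPRE-luciferase reporter, pSG5-hPPARγ1 and a β-galactosidase control plasmid. After 24 h they were replated at 5 × 10⁴ cells/well, attached overnight, then treated for 48 h with 0.1% DMSO as vehicle. Luciferase was read, normalized to the β-gal signal and reported as fold activation over vehicle. Mean of two experiments in triplicate.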

Data set [2] has as its target T2, Peroxisome proliferator-activated receptor alpha (Homo sapiens) (UniProt Q07869).
T2 sequence (whole entry): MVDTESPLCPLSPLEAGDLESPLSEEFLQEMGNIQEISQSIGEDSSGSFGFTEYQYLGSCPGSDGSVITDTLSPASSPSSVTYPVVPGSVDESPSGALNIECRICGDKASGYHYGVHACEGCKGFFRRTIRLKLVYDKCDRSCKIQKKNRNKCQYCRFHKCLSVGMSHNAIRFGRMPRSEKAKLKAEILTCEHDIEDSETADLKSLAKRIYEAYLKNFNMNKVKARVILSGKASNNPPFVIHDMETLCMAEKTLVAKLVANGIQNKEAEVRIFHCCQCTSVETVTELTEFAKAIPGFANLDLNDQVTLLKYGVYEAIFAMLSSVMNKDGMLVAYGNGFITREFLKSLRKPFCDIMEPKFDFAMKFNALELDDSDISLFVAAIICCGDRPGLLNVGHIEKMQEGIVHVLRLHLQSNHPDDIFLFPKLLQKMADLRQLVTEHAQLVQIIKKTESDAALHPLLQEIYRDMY
The data set is described as follows: Agonist activity at human PPARalpha expressed in HEK293 cells co-transfected with PPRE assessed as beta-galactosidase signal at 40 uM after 48 hrs by reporter gene assay relative to control. It counts as functional, cell-based. In short, it runs like this:
(§1)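 Human PPARα transactivation in HEK293 cells grown in DMEM/F-12 with 10% heat-inactivated FBS. Cells were transfected with FuGENE 6 using a PPRE-luciferase reporter, pBI-G-hPPARα and a β-galactosidase control plasmid. After 24 h they were replated at 5 × 10⁴ cells/well, attached overnight, then dosed for 48 h with 0.1% DMSO as vehicle. Luciferase was normalized to β-gal and expressed as fold over vehicle. Two experiments, each in triplicate.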

Data set [3] concerns the target T2, Peroxisome proliferator-activated receptor alpha (Homo sapiens). Kind of data set: Agonist activity at human PPARalpha expressed in HEK293 cells co-transfected with PPRE assessed as beta-galactosidase signal at 25 uM after 48 hrs by reporter gene assay relative to control. It counts as functional, cell-based. In short, it runs like this:
as §1
(In general: Reporter assays use an easily measured gene product as a stand-in for the process of interest.)

A short description of data set [4]: Cytotoxicity against HEK293 cells assessed as viable cells at 100 uM after 48 hrs by aqueous one solution cell proliferation assay relative to control. It counts as cell-based. The following applies: human, read-out: Activity. A digest of the protocol: (§2)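 HEK293 cells were seeded overnight, then exposed to 0–100 μM compound for 48 h at 37 °C in 5% CO₂. MTS reagent was added for a further 2 h and absorbance read at 490 nm. Viability is given as % relative to DMSO vehicle control. Two experiments, each in quadruplicate.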

A short description of data set [5]: Cytotoxicity against HEK293 cells assessed as viable cells at 50 uM after 48 hrs by aqueous one solution cell proliferation assay relative to control. It counts as cell-based. Particulars: human, read-out: Activity. In short, it runs like this: as §2
For data set [6], the target named is T3, Peroxisome proliferator-activated receptor gamma (Homo sapiens, UniProt P37231).
T3 sequence (P37231 whole entry): T1 sequence (whole entry)
Kind of data set: Agonist activity at human PPARgamma assessed as luciferase activity by transactivation assay. The format is functional. A digest of the protocol:
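Transiently transfected HEK293 (PPRE-luciferase reporter plus pSG5-hPPARγ1 and β-gal control), compound exposure 48 h. EC50 is the ligand concentration giving half-maximal fold induction of β-gal-normalized luciferase, fitted by nonlinear regression. Means of three experiments.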

Data set [7] has as its target T4, Peroxisome proliferator-activated receptor alpha (Homo sapiens, UniProt Q07869).
T4 sequence (Q07869 whole entry): T2 sequence (whole entry)
Kind of data set: Agonist activity at human PPARalpha assessed as luciferase activity by transactivation assay. It counts as functional.

Consider `COc1ccccc1/C=C/C(=O)c1ccc(O)cc1O`, for which the fold change (FC) in data set [1] amounted to 1.1.

Turning to `COc1ccc(-c2c(-c3ccc(O)cc3O)n[nH]c2C)cc1`, in data set [1], the fold change (FC) is 2.2.

Regarding `COc1ccc2c(=O)c(-c3ccc4c(c3)OCO4)coc2c1`, the fold change (FC) came to 2.4 in data set [2], 25.2 in data set [1] and 2.2 in data set [3].

Take `O=c1c(-c2ccc(C(F)(F)F)cc2)coc2cc(O)ccc12`: the fold change (FC) in data set [1] turned out to be 4.4.

For the compound `O=c1c(-c2ccc3c(c2)OCCO3)coc2cc(OC3CCCCO3)ccc12` (stereo unspecified), the fold change (FC) in data set [2] was found to be 3.3; in data set [1] it was 2; in data set [3], 2.5.

Turning to `O=c1c(-c2ccc3c(c2)OCCO3)coc2cc(O)ccc12`, in data set [1], the fold change (FC) was determined as 11.3.

For the compound `CN(CCOc1ccc(CC2SC(=O)NC2=O)cc1)c1ccccn1` (stereo unspecified) [ROSIGLITAZONE], the viability at 48 h, 100 µM in data set [4] turned out to be 46%.

In the case of `O=c1c(-c2cc(O)cc(O)c2)coc2cc(O)ccc12`, in data set [1], the fold change (FC) is 7.4.

`O=c1cc(-c2ccc(O)c(O)c2)oc2ccccc12`: the fold change (FC) in data set [2] turned out to be 7.7; in data set [1], 5; in data set [3], 2.8.

Turning to `Oc1ccc(-c2n[nH]cc2-c2ccc(F)cc2)c(O)c1`, the fold change (FC) in data set [1] came to 1.7.

Take `O=c1c(O)c(-c2ccc(O)c(O)c2)oc2cc(O)cc(O)c12`: the fold change (FC) in data set [1] is 1.3.

For the compound `COc1ccccc1-c1coc2cc(O)ccc2c1=O`, the fold change (FC) in data set [1] is 1.6.

`CCc1cc2c(=O)c(-c3ccc4c(c3)OCO4)coc2cc1O`: the fold change (FC) in data set [1] is 12.7.

`O=c1cc(-c2ccccc2O)oc2cc(O)ccc12`: the fold change (FC) stood at 4.9 in data set [2], 6.8 in data set [1] and 3.6 in data set [3].

Consider `O=c1cc(-c2ccc(O)cc2)oc2cc(O)ccc12`, for which the fold change (FC) is 2.6 in data set [2], 5 in data set [1] and 1.5 in data set [3].

`COc1ccc([C@@H]2CC(=O)c3c(O)cc(O)cc3O2)cc1O`: the fold change (FC) in data set [2] came to 2; in data set [1], 3.8; in data set [3], 1.9.

In the case of `COc1ccc(/C=C/C(=O)c2ccc(O)cc2O)cc1`, in data set [1], the fold change (FC) was 2.6.

For `COc1cc(-c2cc(=O)c3c(O)cc(O)cc3o2)ccc1O`, the fold change (FC) in data set [2] is 1.3; in data set [1], 2.2; in data set [3] it was 1.1.

Consider `O=c1c(-c2ccc(F)cc2)coc2cc(O)ccc12`, for which the viability at 48 h, 50 µM in data set [5] was more than 67%. The fold change (FC) in data set [2] was determined as 28.7; in data set [1], 148; in data set [3], 8.6. Further, the results for the EC50 in data set [6] and in data set [7] were 15.4 µM and 33.1 µM, respectively.

In the case of `CCc1cc2c(=O)c(-c3ccc4c(c3)OCO4)c(C(F)(F)F)oc2cc1O`, the outcome in data set [1] was inactive.

Regarding `COc1ccc(-c2cc(=O)c3c(O)cc(O)cc3o2)cc1`, the fold change (FC) in data set [2] was determined as 5.2; in data set [1] it was 7.7; in data set [3], 2.3.

With `CN(CCOc1ccc(C[C@H](Nc2ccccc2C(=O)c2ccccc2)C(=O)O)cc1)c1ccccn1`, the viability at 48 h, 100 µM in data set [4] came out at 33%.

Turning to `COc1ccc(-c2oc3cc(O)ccc3c(=O)c2O)cc1OC`, the fold change (FC) in data set [1] came out at 2.4.

Turning to `COc1ccc(-c2coc3cc(O)ccc3c2=O)c(OC)n1`, the outcome in data set [1] was inactive.

Turning to `O=c1c(-c2cccc(F)c2)coc2cc(O)ccc12`, the fold change (FC) in data set [1] came out at 4.1.

Turning to `O=c1cc(-c2cccc(O)c2)oc2cc(O)ccc12`, the values for the fold change (FC) in data set [2], in data set [1] and in data set [3] were 14.8, 6.3 and 8.2, respectively.

With `COc1ccc(-c2cc(=O)c3c(O)cc(O)cc3o2)cc1O`, the fold change (FC) in data set [2] was 3.8; in data set [1], 7.3; in data set [3], 2.8.

As for `Oc1ccc(-c2n[nH]cc2-c2ccc3c(c2)OCO3)c(O)c1`, the outcome in data set [1] was inactive.

Consider `COc1ccc(-c2coc3cc(O)ccc3c2=O)cc1OC`, for which the fold change (FC) in data set [1] is 10.5.

Take `O=c1c(-c2ccc(F)cc2F)coc2cc(O)ccc12`: the fold change (FC) in data set [1] came out at 13.8.

Turning to `O=c1c(-c2ccc(O)cc2)coc2cc(O)c(O)cc12`, the fold change (FC) in data set [2] came out at 4; in data set [1], 4.4; in data set [3], 1.8.

`COc1ccc(/C=C/C(=O)c2ccc(O)cc2O)cc1OC`: in data set [1], the fold change (FC) stood at 3.5.

As to `O=c1cc(-c2ccc(O)cc2)oc2ccc(O)cc12`, the fold change (FC) was determined as 3.5 in data set [2], 5 in data set [1] and 2.6 in data set [3].

Consider `COc1cc(-c2coc3cc(O)ccc3c2=O)cc(OC)c1OC`, for which the outcome in data set [1] was inactive.

As to `O=C1C[C@@H](c2ccc(O)cc2)Oc2cc(O)cc(O)c21`, the fold change (FC) in data set [2] amounted to 1.7; in data set [1], 1.7; in data set [3], 1.2.

As for `O=c1c(-c2cccc(OC(F)(F)F)c2)coc2cc(O)ccc12`, in data set [1], the fold change (FC) stood at 2.1.

Turning to `O=c1c(-c2ccc(O)cc2)coc2cc(O)cc(O)c12`, the fold change (FC) in data set [1] is 3.4.

With `O=c1c(-c2ccc(O)cc2)coc2cc(O)ccc12`, the figures for the fold change (FC) in data set [2], in data set [1] and in data set [3] were 13.4, 9.6 and 6.2, respectively.

As for `O=c1c(-c2cc(F)c(F)c(F)c2)coc2cc(O)ccc12`, in data set [1], the fold change (FC) amounted to 1.4.

On to `COc1cccc(/C=C/C(=O)c2ccc(O)cc2O)c1`, for which the fold change (FC) in data set [1] is 2.1.

For `COc1cc(-c2oc3cc(O)cc(O)c3c(=O)c2O)cc(OC)c1O`, the fold change (FC) in data set [1] was determined as 1.2.

Consider `O=C(/C=C/c1ccc(O)cc1)c1ccc(O)cc1O`, for which the fold change (FC) in data set [1] was 1.3.

As for `COc1cc(-c2coc3cc(OC4CCCCO4)ccc3c2=O)cc(OC)c1OC` (stereo unspecified), the fold change (FC) in data set [1] worked out at 2.3.

Consider `O=c1c(-c2ccc(Cl)cc2)coc2cc(O)ccc12`, for which the fold change (FC) in data set [1] came out at 2.6.

For `Oc1ccc(-c2n[nH]c(C(F)(F)F)c2-c2ccc(F)cc2)c(O)c1`, in data set [1], the fold change (FC) is 3.9.

As to `Cc1[nH]nc(-c2ccc(O)cc2O)c1-c1ccc(F)cc1`, the fold change (FC) in data set [1] stood at 5.3.

Regarding `O=c1c(-c2ccc3c(c2)OCO3)coc2cc(OC3CCCCO3)ccc12` (stereo unspecified), the fold change (FC) in data set [1] came to 9.4.

As to `COc1c(F)cc(F)cc1-c1coc2cc(O)ccc2c1=O`, the fold change (FC) in data set [1] turned out to be 7.5.

As for `O=c1c(-c2ccc(O)c(O)c2)coc2cc(O)ccc12`, the fold change (FC) in data set [1] was found to be 7.5.

On to `COc1ccc(-c2coc3cc(O)ccc3c2=O)cc1`, for which the fold change (FC) in data set [2] came out at 7.8; in data set [1] it was 12.8; in data set [3], 7.5.

With `CCc1cc2c(=O)c(-c3ccc4c(c3)OCO4)c(C)oc2cc1OCC(=O)O`, the fold change (FC) in data set [1] came out at 2.3.

For the compound `O=c1c(-c2cccc(OCc3ccccc3)c2)coc2cc(O)ccc12`, the result in data set [1] was inactive.

`O=c1cc(-c2ccc(O)cc2)oc2cccc(O)c12`: the fold change (FC) turned out to be 3.7 in data set [2], 8.9 in data set [1] and 2.4 in data set [3].

Take `CCc1cc2c(=O)c(-c3ccc4c(c3)OCO4)c(C)oc2cc1O`: the fold change (FC) in data set [1] worked out at 5.3.

For orientation: EC50 means the concentration giving half of the maximal effect.
